Test results published in ChEMBL document CHEMBL1154425, “Histatin-derived monomeric and dimeric synthetic peptides show strong bactericidal activity towards multidrug-resistant Staphylococcus aureus in vivo” (Antimicrob Agents Chemother, 2007).
Positions of bridges follow the written chain, without caps; N, C: chain ends. Residues, ends and D or L forms follow the SMILES beside them. Chains are numbered I, II in the order given.

What was measured:
[1] = Ratio of drug level in infected thigh muscle to contralateral noninfected thigh muscle in multidrug-resistant Staphylococcus aureus 2141 infected Swiss mouse administered as [99m]technetium-radiolabeled peptide; type: ADME, tissue-based; settings: in vivo
How it was run: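 99mTc-labelled peptides (2 to 5 MBq) injected intravenously into infected mice. Scintigraphic imaging at intervals. Ratio = accumulation in infected thigh muscle (target) over contralateral noninfected thigh muscle (nontarget).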

Staphylococcus aureus [2] = experiment: Bactericidal activity against Staphylococcus aureus ATCC 25923 after 2 hrs; type: functional; settings: ATCC 25923, 2 h
How it was run: (§1)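 1 × 10^6/ml bacteria in phosphate buffer with 1% (wt/vol) tryptic soybean broth exposed to various peptide amounts, 2 h at 37°C. Viable counts on DST plates. LC50 = concentration (μM) cutting viable bacteria by 50% versus no-peptide incubations. Means from at least three independent experiments.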

Staphylococcus aureus [3] = experiment: Bactericidal activity against multidrug-resistant Staphylococcus aureus 2141 isolate after 2 hrs; type: functional; how it was run: as §1
Staphylococcus aureus [4] = experiment: Bactericidal activity against multidrug-resistant Staphylococcus aureus 2141 isolate infected iv dosed Swiss mouse assessed per gram of infected soft tissue after 24 hrs; type: functional
How it was run: (§2)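 Mice infected with 0.1 ml saline containing 0.5 to 2.0 × 10^7 CFU. After 18 h, various peptide amounts given intravenously. Mice kept another 24 h, then sacrificed and viable bacteria counted. LC50 = μmol/g infected tissue cutting viable counts by 50% versus untreated mice. Means from at least three animals per peptide concentration.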

Liver = experiment: Biodistribution in Swiss mouse liver at 2 to 5 MBq, iv administered as [99m]technetium-radiolabeled peptide by scintigraphic imaging; type: ADME, organism-based; settings: in vivo
How it was run: (§3)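 Mice carry a thigh-muscle infection from 0.1 ml saline containing 0.5 to 2.0 × 10^7 CFU S. aureus. Peptides labelled with 99mTc (2 to 5 MBq) are injected intravenously and tracked by scintigraphic imaging. Radioactivity in bladder, kidneys, spleen, liver and infected muscle is given as % of injected dose, mean ± SD.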

[5] = Biodistribution in Staphylococcus aureus infected Swiss mouse thigh muscle at 2 to 5 MBq, iv administered as [99m]technetium-radiolabeled peptide by scintigraphic imaging; type: ADME, organism-based, Muscle tissue; settings: in vivo; how it was run: as §3
Mus musculus = experiment: Metabolic stability in Swiss mouse at 2 to 5 MBq, iv administered as [99m]technetium-radiolabeled peptide by scintigraphic imaging; type: ADME, organism-based; settings: in vivo
How it was run: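 After intravenous injection of 99mTc-labelled peptide (2 to 5 MBq) into thigh-infected mice, scintigraphic imaging follows clearance from the circulation. The value is the biological half-life in minutes, mean ± SD.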

Kidney = experiment: Biodistribution in Swiss mouse kidney at 2 to 5 MBq, iv administered as [99m]technetium-radiolabeled peptide by scintigraphic imaging; type: ADME, organism-based; settings: in vivo; how it was run: as §3
Spleen = experiment: Biodistribution in Swiss mouse spleen at 2 to 5 MBq, iv administered as [99m]technetium-radiolabeled peptide by scintigraphic imaging; type: ADME, organism-based; settings: in vivo; how it was run: as §3
[6] = Biodistribution in Swiss mouse urinary bladder at 2 to 5 MBq, iv administered as [99m]technetium-radiolabeled peptide by scintigraphic imaging; type: ADME, organism-based; settings: in vivo; how it was run: as §3
Staphylococcus aureus [7] = experiment: Bactericidal activity against Staphylococcus aureus ATCC 25923 infected iv dosed Swiss mouse assessed per gram of infected soft tissue after 24 hrs; type: functional; how it was run: as §2

| SMILES | Ratio [1] | LC50 (Staphylococcus aureus [2]) | LC50 (Staphylococcus aureus [3]) | LC50 (Staphylococcus aureus [4]) | Drug uptake (Liver) | Drug uptake [5] | t1/2 (Mus musculus) | Drug uptake (Kidney) | Drug uptake (Spleen) | Drug uptake [6] | LC50 (Staphylococcus aureus [7]) |
| --- | --- | --- | --- | --- | --- | --- | --- | --- | --- | --- | --- |
| C[C@H](N)C(=O)N[C@@H](CCCCN)C(=O)N[C@@H](CCCNC(=N)N)C(=O)N[C@@H](Cc1c[nH]cn1)C(=O)N[C@@H](Cc1c[nH]cn1)C(=O)NCC(=O)N[C@@H](Cc1ccc(O)cc1)C(=O)N[C@@H](CCCCN)C(=O)N[C@@H](CCCNC(=N)N)C(=O)N[C@@H](CCCCN)C(=O)N[C@@H](Cc1ccccc1)C(=O)N[C@@H](Cc1c[nH]cn1)C(=O)O (H-AKRHHGYKRKFH-OH) | 1.8 | – | – | – | – | – | – | – | – | – | – |
| C[C@H](N)C(=O)N[C@@H](CCCCN)C(=O)N[C@@H](CCCNC(=N)N)C(=O)N[C@@H](Cc1cnc[nH]1)C(=O)N[C@@H](Cc1cnc[nH]1)C(=O)NCC(=O)N[C@@H](Cc1ccc(O)cc1)C(=O)N[C@@H](CCCCN)C(=O)N[C@@H](CCCNC(=N)N)C(=O)N[C@@H](CCCCN)C(=O)N[C@@H](Cc1ccccc1)C(=O)N[C@@H](Cc1cnc[nH]1)C(=O)O (H-AKRHHGYKRKFH-OH) | – | 12.5 µM | 18.6 µM | 3 µmol/g | – | – | – | – | – | – | – |
| CC(C)C[C@H](NC(=O)[C@H](CO)NC(=O)[C@H](Cc1ccccc1)NC(=O)[C@H](CC(C)C)NC(=O)[C@H](CC(C)C)NC(=O)[C@H](CCCCN)NC(=O)[C@H](CCCCN)NC(=O)[C@H](Cc1ccccc1)NC(=O)[C@H](CC(C)C)NC(=O)[C@H](CCCNC(=N)N)NC(=O)[C@@H](N)CCCCN)C(=O)N[C@@H](CCCNC(=N)N)C(=O)N[C@@H](CCCCN)C(=O)N[C@@H](Cc1ccc(O)cc1)C(=O)O (H-KRLFKKLLFSLRKY-OH) | 1.8 | 4.2 µM | 3.1 µM | 1.5 µmol/g | 10.7 %ID | 0.5 %ID | 28.6 min | 24.9 %ID | 3.1 %ID | 23.8 %ID | 1 µmol/g |
| CC(C)C[C@H](NC(=O)[C@H](CC(C)C)NC(=O)[C@H](Cc1ccccc1)NC(=O)[C@H](CC(C)C)NC(=O)[C@H](CC(C)C)NC(=O)[C@@H](N)CC(C)C)C(=O)N[C@@H](CCCCN)C(=O)N[C@@H](CCCCN)C(=O)N[C@@H](CCCNC(=N)N)C(=O)N[C@@H](CCCCN)C(=O)N[C@@H](CCCCN)C(=O)N[C@@H](CCCNC(=N)N)C(=O)N[C@@H](CCCCN)C(=O)N[C@@H](Cc1ccc(O)cc1)C(=O)O (H-LLLFLLKKRKKRKY-OH) | 1.8 | 51 µM | 17.3 µM | 3 µmol/g | 12.8 %ID | 0.9 %ID | 38.8 min | 26 %ID | 10.8 %ID | 14.6 %ID | 2 µmol/g |
| C[C@H](N)C(=O)N[C@@H](CCCCN)C(=O)N[C@@H](CCCNC(=N)N)C(=O)N[C@@H](Cc1cnc[nH]1)C(=O)N[C@@H](Cc1cnc[nH]1)C(=O)NCC(=O)N[C@@H](Cc1ccc(O)cc1)C(=O)N[C@@H](CCCCN)C(=O)N[C@@H](CCCNC(=N)N)C(=O)N[C@@H](CCCCN)C(=O)N[C@@H](Cc1ccccc1)C(=O)N[C@@H](Cc1cnc[nH]1)C(=O)NCCCC[C@H](NC(=O)[C@H](Cc1cnc[nH]1)NC(=O)[C@H](Cc1ccccc1)NC(=O)[C@H](CCCCN)NC(=O)[C@H](CCCNC(=N)N)NC(=O)[C@H](CCCCN)NC(=O)[C@H](Cc1ccc(O)cc1)NC(=O)CNC(=O)[C@H](Cc1cnc[nH]1)NC(=O)[C@H](Cc1cnc[nH]1)NC(=O)[C@H](CCCNC(=N)N)NC(=O)[C@H](CCCCN)NC(=O)[C@H](C)N)C(N)=O (I: H-AKRHHGYKRKFHK-NH2 / II: H-AKRHHGYKRKFH; amide I:13-II:C) [listing 1 of 2 here] | 1.8 | – | – | – | – | – | – | – | – | – | – |
| C[C@H](N)C(=O)N[C@@H](CCCCN)C(=O)N[C@@H](CCCNC(=N)N)C(=O)N[C@@H](Cc1cnc[nH]1)C(=O)N[C@@H](Cc1cnc[nH]1)C(=O)NCC(=O)N[C@@H](Cc1ccc(O)cc1)C(=O)N[C@@H](CCCCN)C(=O)N[C@@H](CCCNC(=N)N)C(=O)N[C@@H](CCCCN)C(=O)N[C@@H](Cc1ccccc1)C(=O)N[C@@H](Cc1cnc[nH]1)C(=O)NCCCC[C@H](NC(=O)[C@H](Cc1cnc[nH]1)NC(=O)[C@H](Cc1ccccc1)NC(=O)[C@H](CCCCN)NC(=O)[C@H](CCCNC(=N)N)NC(=O)[C@H](CCCCN)NC(=O)[C@H](Cc1ccc(O)cc1)NC(=O)CNC(=O)[C@H](Cc1cnc[nH]1)NC(=O)[C@H](Cc1cnc[nH]1)NC(=O)[C@H](CCCNC(=N)N)NC(=O)[C@H](CCCCN)NC(=O)[C@H](C)N)C(N)=O (I: H-AKRHHGYKRKFHK-NH2 / II: H-AKRHHGYKRKFH; amide I:13-II:C) [listing 2 of 2 here] | – | 49.8 µM | 38.9 µM | 3 µmol/g | – | – | – | – | – | – | – |
| CC(C)C[C@H](NC(=O)[C@H](CO)NC(=O)[C@H](Cc1ccccc1)NC(=O)[C@H](CC(C)C)NC(=O)[C@H](CC(C)C)NC(=O)[C@H](CCCCN)NC(=O)[C@H](CCCCN)NC(=O)[C@H](Cc1ccccc1)NC(=O)[C@H](CC(C)C)NC(=O)[C@H](CCCNC(=N)N)NC(=O)[C@@H](N)CCCCN)C(=O)N[C@@H](CCCNC(=N)N)C(=O)N[C@@H](CCCCN)C(=O)N[C@@H](Cc1ccc(O)cc1)C(=O)NCCCC[C@H](NC(=O)[C@H](Cc1ccc(O)cc1)NC(=O)[C@H](CCCCN)NC(=O)[C@H](CCCNC(=N)N)NC(=O)[C@H](CC(C)C)NC(=O)[C@H](CO)NC(=O)[C@H](Cc1ccccc1)NC(=O)[C@H](CC(C)C)NC(=O)[C@H](CC(C)C)NC(=O)[C@H](CCCCN)NC(=O)[C@H](CCCCN)NC(=O)[C@H](Cc1ccccc1)NC(=O)[C@H](CC(C)C)NC(=O)[C@H](CCCNC(=N)N)NC(=O)[C@@H](N)CCCCN)C(N)=O (I: H-KRLFKKLLFSLRKYK-NH2 / II: H-KRLFKKLLFSLRKY; amide I:15-II:C) | 1.8 | 0.5 µM | 0.4 µM | 1 µmol/g | 19.9 %ID | 0.8 %ID | 34 min | 29.1 %ID | 4 %ID | 17 %ID | 1 µmol/g |
| CC(C)C[C@H](NC(=O)[C@H](CC(C)C)NC(=O)[C@H](Cc1ccccc1)NC(=O)[C@H](CC(C)C)NC(=O)[C@H](CC(C)C)NC(=O)[C@@H](N)CC(C)C)C(=O)N[C@@H](CCCCN)C(=O)N[C@@H](CCCCN)C(=O)N[C@@H](CCCNC(=N)N)C(=O)N[C@@H](CCCCN)C(=O)N[C@@H](CCCCN)C(=O)N[C@@H](CCCNC(=N)N)C(=O)N[C@@H](CCCCN)C(=O)N[C@@H](Cc1ccc(O)cc1)C(=O)NCCCC[C@H](NC(=O)[C@H](Cc1ccc(O)cc1)NC(=O)[C@H](CCCCN)NC(=O)[C@H](CCCNC(=N)N)NC(=O)[C@H](CCCCN)NC(=O)[C@H](CCCCN)NC(=O)[C@H](CCCNC(=N)N)NC(=O)[C@H](CCCCN)NC(=O)[C@H](CCCCN)NC(=O)[C@H](CC(C)C)NC(=O)[C@H](CC(C)C)NC(=O)[C@H](Cc1ccccc1)NC(=O)[C@H](CC(C)C)NC(=O)[C@H](CC(C)C)NC(=O)[C@@H](N)CC(C)C)C(N)=O (I: H-LLLFLLKKRKKRKYK-NH2 / II: H-LLLFLLKKRKKRKY; amide I:15-II:C) | 1.8 | 0.4 µM | 0.4 µM | 2 µmol/g | 16.7 %ID | 0.6 %ID | 23.2 min | 28.3 %ID | 3.1 %ID | 18.8 %ID | 5 µmol/g |
| C[C@H](NC(=O)[C@H](Cc1cnc[nH]1)NC(=O)[C@H](CO)NC(=O)[C@@H](N)CC(=O)O)C(=O)N[C@@H](CCCCN)C(=O)N[C@@H](CCCNC(=N)N)C(=O)N[C@@H](Cc1cnc[nH]1)C(=O)N[C@@H](Cc1cnc[nH]1)C(=O)NCC(=O)N[C@@H](Cc1ccc(O)cc1)C(=O)N[C@@H](CCCCN)C(=O)N[C@@H](CCCNC(=N)N)C(=O)N[C@@H](CCCCN)C(=O)N[C@@H](Cc1ccccc1)C(=O)N[C@@H](Cc1cnc[nH]1)C(=O)N[C@@H](CCC(=O)O)C(=O)N[C@@H](CCCCN)C(=O)N[C@@H](Cc1cnc[nH]1)C(=O)N[C@@H](Cc1cnc[nH]1)C(=O)N[C@@H](CO)C(=O)N[C@@H](Cc1cnc[nH]1)C(=O)N[C@@H](CCCNC(=N)N)C(=O)NCC(=O)N[C@@H](Cc1ccc(O)cc1)C(=O)O [HISTATIN 5] | 1.8 | 8.3 µM | 2.8 µM | 3.5 µmol/g | 8.7 %ID | 0.5 %ID | 9.7 min | 23.8 %ID | 1.4 %ID | 25.9 %ID | 1 µmol/g |
